Experimental data from ChEMBL document CHEMBL1121565, “Antiarrhythmic activity of amitriptyline analogues in conscious dogs after myocardial infarction: cyproheptadinium methiodide” (1980).

Legend:
[1] = test system: Canis familiaris; test: Evaluated for the antiarrhythmic activity in conscious dogs after myocardial infarction by observing 50% reduction in ectopic rate..; assay type: functional, Canis lupus familiaris, Heart
Procedure, shortened: (§1)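 After 30-45 min of adjustment with lead II ECG recording (about 80-85% ectopic complexes), drug was given iv through a foreleg vein in 0.5 mL increments at 2-min intervals. Dosing stopped at sinus rhythm or 3.0 mg/kg total.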

[2] = test system: Canis familiaris; test: Evaluated for the antiarrhythmic activity in conscious dogs after myocardial infarction by observing for conversion to sinus rhythm.; assay type: functional, Canis lupus familiaris, Heart; procedure, shortened: as §1
[3] = test system: Canis familiaris; test: Heart beat rate was measured in dogs after subsequent administration of 50 micorg/Kg 30 min after administration of 25 ug/Kg dose of the compound; assay type: functional, Canis lupus familiaris
Procedure, shortened: (§2)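 Anesthetized dogs with no cardiac insult were allowed about 30 min to stabilize after surgery, then given 25 µg/kg iv, followed by 50 µg/kg 30 min later. Arterial pressure, lead II ECG from limb needle electrodes, ECG-derived heart rate and left ventricular dp/dt at 50 mmHg developed pressure were recorded at 100 mm/s. Values before and 5 min after dosing were compared by Student's t test, p < 0.05.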

[4] = test system: Canis familiaris; test: Heart beat rate was measured in dogs after 5 min of administration of 25 ug/Kg dose of the compound; assay type: functional, Canis lupus familiaris; procedure, shortened: as §2
[5] = species: Canis familiaris; test: Myocardial contractility was measured in dogs prior to the treatment with compound; assay type: functional, Canis lupus familiaris, Myocardium; procedure, shortened: as §2
[6] = species: Canis familiaris; test: Heart beat rate was measured in dogs prior to the treatment with compound; assay type: functional, Canis lupus familiaris; procedure, shortened: as §2
[7] = test system: Canis familiaris; test: Myocardial contractility was measured in dogs after 5 min of administration of 25 ug/Kg dose of the compound; assay type: functional, Canis lupus familiaris, Myocardium; procedure, shortened: as §2
[8] = test system: Canis familiaris; test: Compound was tested for its activity against altering of mean arterial blood pressure when administered with a dose of 25 ug/Kg; Could not significantly alter; assay type: functional, organism-based; details: Canis lupus familiaris; Artery; procedure, shortened: as §2

What does the source list for CCN(CC)CC(=O)Nc1c(C)cccc1C.Cl?
Dose [1]: 5.54 µM/kg; Dose [2]: 9.97 µM/kg

How did the Dose [1] turn out when CN(C)CCC=C1c2ccccc2CCc2ccccc21 [AMITRIPTYLINE] was run?
Its Dose is 3.97 µM/kg.

What about the Dose [2] of the same compound?
The Dose was 4.69 µM/kg.

With CN(C)CCC=C1c2ccccc2C=Cc2ccccc21 [CYCLOBENZAPRINE] as the compound, how does the Dose [1] read?
The Dose was 3.99 µM/kg.

What about the Dose [2] of the same compound?
Its Dose is 6.17 µM/kg.

C[N+]1(C)CCC(=C2c3ccccc3C=Cc3ccccc32)CC1.[I-] was tested. Which Heart beat [3] did it give?
Its Heart beat is 196 beats min-1.

What about the Dose [1] of the same compound?
Its Dose is 0.03 µM/kg.

What about the Heart beat [4] of the same compound?
Its Heart beat is 174 beats min-1.

And the Activity [5]?
The Activity was 2333 mmHg s-1.

And the Heart beat [6]?
The Heart beat was 148 beats min-1.

And the Activity [7]?
The Activity was 3250 mmHg s-1.

And the Activity [8]?
Its Activity is “Could not significantly alter”.

What about the Dose [2] of the same compound?
The Dose was 0.042 µM/kg.

With CN1CCC(=C2c3ccccc3C=Cc3ccccc32)CC1 [CYPROHEPTADINE] as the compound, how does the Dose [1] read?
The Dose was 0.69 µM/kg.

And the Dose [2]?
The Dose was 1.04 µM/kg.
